Experimental data from ChEMBL document CHEMBL3817826, “H2S-Donating Doxorubicins May Overcome Cardiotoxicity and Multidrug Resistance” (J Med Chem, 2016).
Activity calls are given as the source filed them. No cut-off for these calls is given here.

What was measured:
[1] = Half life of compound assessed as human serum esterase-mediated degradation at 100 uM by RP-HPLC analysis; assay type: ADME
Outline: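 10 mM DMSO stock added to human serum pre-warmed to 37 °C, giving 100 μM final. Samples taken over time and deproteinized with equal volume acetonitrile/0.1% HCOOH, then spun 2150 g 10 min and filtered. Analysed by RP-HPLC against 1–200 μM calibration. t1/2 from one-phase exponential decay fit, at least triplicate.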

U2OS [2] = experiment: Increase in intracellular ROS accumulation in human U2OS cells at 5 uM incubated for 24 hrs in presence of hydroxocobalamin by DCFDA-AM probe-based fluorimetrical analysis relative to control; assay type: functional, cell-based
Outline: (§1)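 Cells grown in DMEM with 10% FBS at 37 °C, 5% CO2, resistant variants selected in 30, 100 or 580 ng/mL doxorubicin; treated 24 h with 5 μM drug plus 100 μM hydroxocobalamin. 1×10^6 cells loaded 30 min at 37 °C with 5 μM DCFDA-AM in PBS; fluorescence at ex 492/em 517 nm, expressed as nmol ROS/mg protein; duplicates, n = 3.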

U2OS [3] = experiment: Activity at PgP in human […] cells assessed as Vmax measured per mg of protein incubated for 20 mins by fluorimetrical analysis; assay type: cell-based
Outline: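 U-2OS/DX580 cells exposed 20 min to 0-50 μM drug, washed, intracellular doxorubicin read fluorimetrically; parallel dishes left a further 10 min at 37 °C before reading. Efflux rate (difference, nmol extruded/min/mg cell protein) plotted against initial concentration; Vmax and Km fitted. Means ± SD, n = 3.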

U2OS [4] = experiment: Induction of intracellular ROS accumulation in human U2OS/DX580 cells at 5 uM incubated for 24 hrs by DCFDA-AM probe-based fluorimetrical analysis relative to control; assay type: functional, cell-based
Outline: (§2)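 After 24 h at 5 μM, 1×10^6 cells in 0.5 mL PBS were loaded with 5 μM DCFDA-AM for 30 min at 37 °C, spun and resuspended. Fluorescence read at ex 492/em 517 nm, expressed as nmol ROS/mg cell protein. Duplicate, n = 3, mean ± SD.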

[5] = Drug uptake in human U2OS/DX100 cells at 5 uM incubated for 24 hrs by fluorimetrical analysis; assay type: ADME, cell-based
Outline: (§3)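 Intracellular drug measured after 24 h exposure to 5 μM. Cell lysates read fluorimetrically at ex 475/em 553 nm with cell-free blank subtracted. Converted by calibration curve to nmol drug/mg cell protein. Duplicate, n = 3, mean ± SD.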

U2OS [6] = experiment: Induction of intracellular ROS accumulation in human U2OS/DX100 cells at 5 uM incubated for 24 hrs by DCFDA-AM probe-based fluorimetrical analysis relative to control; assay type: functional, cell-based; outline: as §2
U2OS [7] = experiment: Increase in intracellular ROS accumulation in human U2OS/DX100 cells at 5 uM incubated for 24 hrs in presence of hydroxocobalamin by DCFDA-AM probe-based fluorimetrical analysis relative to control; assay type: functional, cell-based; outline: as §1
U2OS [8] = experiment: Induction of intracellular ROS accumulation in human U2OS cells at 5 uM incubated for 24 hrs by DCFDA-AM probe-based fluorimetrical analysis relative to control; assay type: functional, cell-based; outline: as §2
[9] = biological target: DNA topoisomerase 2-alpha (Homo sapiens) (UniProt P11388); experiment: Inhibition of human topoisomerase 2-mediated DNA cleavage at 5 uM using supercoiled pHOT1 plasmid as substrate by agarose gel electrophoresis
[10] = Induction of H2S release from compound in DMEM at 100 uM incubated for 1 to 24 hrs using DNS-Az by fluorimetric assay-based HPLC analysis; assay type: physicochemical
Outline: (§4)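 Compound at 200 μM initial (half concentration for two low-solubility compounds) in medium or human serum at 37 °C with dansyl azide. Sampled at 1, 4 and 24 h, diluted with CH3CN, spun and filtered. Isocratic RP-HPLC with fluorescence ex 340/em 535 nm. Dansyl amide peak quantified against NaHS calibration as H2S index. At least triplicate.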

U2OS [11] = experiment: Increase in intracellular ROS accumulation in human U2OS/DX30 cells at 5 uM incubated for 24 hrs in presence of hydroxocobalamin by DCFDA-AM probe-based fluorimetrical analysis relative to control; assay type: functional, cell-based; outline: as §1
[12] = Stability of compound in pre-heated IMDM at 200 uM at 37 degC by RP-HPLC analysis; assay type: physicochemical
Outline: (§5)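 10 mM DMSO stock diluted into medium pre-warmed to 37 °C, giving 200 μM final, then incubated at 37 °C. Aliquots diluted 1:1 with acetonitrile/0.1% HCOOH, filtered and run on RP-HPLC, quantified against 1–200 μM standards. t1/2 from one-phase exponential decay fit, at least triplicate.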

H9c2 [13] = experiment: Cytotoxicity in rat H9c2 cells at 5 uM incubated for 24 hrs in presence of NAC by LDH release-based spectrofluorimetrical analysis relative to control; assay type: cell-based; conditions: h9c2, 24 h
Serum = experiment: Induction of H2S release from compound in human serum at 100 uM incubated for 1 to 24 hrs using DNS-Az by fluorimetric assay-based HPLC analysis; assay type: functional; outline: as §4
U2OS [14] = experiment: Induction of intracellular ROS accumulation in human U2OS/DX30 cells at 5 uM incubated for 24 hrs by DCFDA-AM probe-based fluorimetrical analysis relative to control; assay type: functional, cell-based; outline: as §2
U2OS [15] = experiment: Increase in intracellular ROS accumulation in human U2OS/DX580 cells at 5 uM incubated for 24 hrs in presence of hydroxocobalamin by DCFDA-AM probe-based fluorimetrical analysis relative to control; assay type: functional, cell-based; outline: as §1
H9c2 [16] = experiment: Cytotoxicity in rat H9c2 cells assessed as intracellular ROS accumulation at 5 uM incubated for 24 hrs by DCFDA-AM probe-based fluorimetrical analysis relative to control; assay type: cell-based; conditions: h9c2, 24 h; outline: as §2
[17] = Drug uptake in human U2OS/DX30 cells at 5 uM incubated for 24 hrs by fluorimetrical analysis; assay type: ADME, cell-based; outline: as §3
[18] = Drug uptake in human U2OS/DX580 cells at 5 uM incubated for 24 hrs by fluorimetrical analysis; assay type: ADME, cell-based; outline: as §3
U2OS [19] = experiment: Drug uptake in human U2OS cells at 5 uM incubated for 24 hrs by fluorimetrical analysis; assay type: ADME, cell-based; outline: as §3
H9c2 [20] = experiment: Drug uptake in rat H9c2 cells at 5 uM incubated for 24 hrs by fluorimetrical analysis; assay type: ADME, cell-based; conditions: h9c2, 24 h; outline: as §3
H9c2 [21] = experiment: Cytotoxicity in rat H9c2 cells assessed as intracellular ROS accumulation at 5 uM incubated for 24 hrs in presence of hydroxocobalamin by DCFDA-AM probe-based fluorimetrical analysis relative to control; assay type: cell-based; conditions: h9c2, 24 h
Outline: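 H9c2 cells held 24 h with 5 μM drug plus 100 μM hydroxocobalamin, then loaded with 5 μM DCFDA-AM for 30 min at 37 °C. Fluorescence read at 492/517 nm, expressed as nmol ROS/mg protein. Duplicate, n = 3.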

[22] = Induction of H2S release from compound in IMDM at 100 uM incubated for 1 to 24 hrs using DNS-Az by fluorimetric assay-based HPLC analysis; assay type: physicochemical; outline: as §4
[23] = Half life of compound in pre-heated DMEM at 200 uM at 37 degC by RP-HPLC analysis; assay type: physicochemical; outline: as §5
H9c2 [24] = experiment: Cytotoxicity in rat H9c2 cells at 5 uM incubated for 24 hrs by LDH release-based spectrofluorimetrical analysis relative to control; assay type: cell-based; conditions: h9c2, 24 h
Outline: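 Cells exposed 24 h to 5 μM drug in DMEM with 10% FBS at 37 °C, 5% CO2. Medium spun 12,000 × g 5 min. Cells sonicated in 82.3 mM triethanolamine phosphate-HCl pH 7.6. LDH in medium and lysate followed 6 min at 340 nm. Extracellular LDH reported as % of total dish activity, duplicate, n = 3, mean ± SD.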

Chain of DNA topoisomerase 2-alpha (Homo sapiens) (P11388 whole entry): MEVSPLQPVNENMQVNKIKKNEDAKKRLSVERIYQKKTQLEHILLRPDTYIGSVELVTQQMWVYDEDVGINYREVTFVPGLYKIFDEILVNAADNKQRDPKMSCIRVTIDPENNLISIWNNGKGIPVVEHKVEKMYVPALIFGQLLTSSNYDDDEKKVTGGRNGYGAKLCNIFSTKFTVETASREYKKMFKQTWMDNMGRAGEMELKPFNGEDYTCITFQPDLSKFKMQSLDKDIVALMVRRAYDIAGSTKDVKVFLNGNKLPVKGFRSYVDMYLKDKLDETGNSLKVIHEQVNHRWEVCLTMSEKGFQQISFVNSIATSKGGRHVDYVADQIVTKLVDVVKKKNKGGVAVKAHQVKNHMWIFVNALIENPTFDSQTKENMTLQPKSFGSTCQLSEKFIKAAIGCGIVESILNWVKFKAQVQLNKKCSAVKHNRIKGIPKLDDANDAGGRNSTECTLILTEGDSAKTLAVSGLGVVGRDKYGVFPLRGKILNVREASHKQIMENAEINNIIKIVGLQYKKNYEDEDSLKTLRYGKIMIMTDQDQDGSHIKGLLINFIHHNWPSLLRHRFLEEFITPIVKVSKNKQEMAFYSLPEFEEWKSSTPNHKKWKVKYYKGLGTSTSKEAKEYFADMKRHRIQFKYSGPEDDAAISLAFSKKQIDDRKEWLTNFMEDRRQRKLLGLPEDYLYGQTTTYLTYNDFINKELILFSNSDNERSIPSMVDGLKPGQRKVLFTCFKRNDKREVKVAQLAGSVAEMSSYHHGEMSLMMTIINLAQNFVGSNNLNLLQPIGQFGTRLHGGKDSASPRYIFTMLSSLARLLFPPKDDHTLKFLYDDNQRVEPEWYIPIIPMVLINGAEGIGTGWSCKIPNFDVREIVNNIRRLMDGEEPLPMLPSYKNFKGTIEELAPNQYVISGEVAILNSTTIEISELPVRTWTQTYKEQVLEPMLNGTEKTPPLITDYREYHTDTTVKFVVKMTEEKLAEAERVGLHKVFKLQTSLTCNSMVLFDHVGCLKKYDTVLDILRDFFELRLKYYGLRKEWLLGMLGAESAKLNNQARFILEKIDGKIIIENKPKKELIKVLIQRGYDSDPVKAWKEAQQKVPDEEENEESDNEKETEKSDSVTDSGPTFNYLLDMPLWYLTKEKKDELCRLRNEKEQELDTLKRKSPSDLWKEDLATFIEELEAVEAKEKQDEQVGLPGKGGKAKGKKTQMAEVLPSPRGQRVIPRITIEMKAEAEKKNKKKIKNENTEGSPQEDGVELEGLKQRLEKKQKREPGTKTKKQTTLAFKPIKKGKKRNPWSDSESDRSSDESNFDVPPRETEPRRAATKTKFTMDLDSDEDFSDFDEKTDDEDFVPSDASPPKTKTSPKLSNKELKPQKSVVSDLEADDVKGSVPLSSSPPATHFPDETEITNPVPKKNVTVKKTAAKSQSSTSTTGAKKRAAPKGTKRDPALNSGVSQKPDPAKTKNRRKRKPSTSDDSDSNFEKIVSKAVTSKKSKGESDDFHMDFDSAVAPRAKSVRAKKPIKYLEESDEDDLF

| Structure (SMILES) | half-life at 100 µM [1] | Drug uptake [5] | Activity (U2OS [8]) | inhibition [9] | Activity [10] | Stability [12] | Activity (H9c2 [13]) | Activity (Serum) | Activity (H9c2 [16]) | Drug uptake [17] | Drug uptake [18] | Drug uptake (U2OS [19]) | Drug uptake (H9c2 [20]) | Activity (H9c2 [21]) | Activity [22] | half-life at 200 µM [23] | Activity (H9c2 [24]) | further results |
| --- | --- | --- | --- | --- | --- | --- | --- | --- | --- | --- | --- | --- | --- | --- | --- | --- | --- | --- |
| COc1cccc2c1C(=O)c1c(O)c3c(c(O)c1C2=O)C[C@@](O)(C(=O)COC(=O)c1ccc(-c2ssc(=S)c2-c2ccccc2)cc1)C[C@@H]3O[C@H]1C[C@H](N)[C@H](O)[C@H](C)O1.Cl | 2.8 h | Active | inactive | inactive | Not Active | Stable | Non-toxic | Active | Non-toxic | Active | Active | Active | Active | Toxic | Not Active | > 24 h | Non-toxic | Activity (U2OS [2]): Active; Vmax (U2OS [3]): 10.2 nmol/min/mg; Activity (U2OS [4]): inactive; Activity (U2OS [6]): inactive; Activity (U2OS [7]): Active; Activity (U2OS [11]): Active; Activity (U2OS [14]): inactive; Activity (U2OS [15]): Active |
| COc1cccc2c1C(=O)c1c(O)c3c(c(O)c1C2=O)C[C@@](O)(C(=O)COC(=O)COc1ccc(-c2cc(=S)ss2)cc1)C[C@@H]3O[C@H]1C[C@H](N)[C@H](O)[C@H](C)O1.Cl | 0.05 h |  | inactive | inactive | Not Active | Unstable | Non-toxic | Active | Non-toxic |  |  |  | Active | Toxic | Not Active | 0.267 h | Non-toxic |  |
| C=CCSSCCC(=O)OCC(=O)[C@]1(O)Cc2c(O)c3c(c(O)c2[C@@H](O[C@H]2C[C@H](N)[C@H](O)[C@H](C)O2)C1)C(=O)c1c(OC)cccc1C3=O.Cl | 3.8 h | Active | inactive | inactive | Not Active | Stable |  | Active | Non-toxic | Active | Active | Active | Active | Toxic | Not Active | 5.6 h | Toxic |  |
| COc1cccc2c1C(=O)c1c(O)c3c(c(O)c1C2=O)C[C@@](O)(C(=O)COC(=O)c1ccc(C(N)=S)cc1)C[C@@H]3O[C@H]1C[C@H](N)[C@H](O)[C@H](C)O1.Cl | 0.633 h | Active | inactive | inactive | Not Active | Stable |  | Active | Non-toxic | Active | Active | Active | Active | Toxic | Not Active | 3.4 h | Toxic |  |
| COc1cccc2c1C(=O)c1c(O)c3c(c(O)c1C2=O)C[C@@](O)(C(=O)COC(=O)c1csc(=S)s1)C[C@@H]3O[C@H]1C[C@H](N)[C@H](O)[C@H](C)O1.Cl | 0.283 h |  | inactive | inactive | Not Active | Unstable | Non-toxic | Active | Non-toxic |  |  |  | Active | Toxic | Not Active | 0.283 h | Non-toxic |  |
| C=CCSCC(NC(C)=O)C(=O)OCC(=O)[C@]1(O)Cc2c(O)c3c(c(O)c2[C@@H](O[C@H]2C[C@H](N)[C@H](O)[C@H](C)O2)C1)C(=O)c1c(OC)cccc1C3=O.Cl (some centres not stated) | 0.183 h |  | inactive | inactive | Not Active | Unstable | Non-toxic | inactive | Non-toxic |  |  |  | Active | Toxic | Not Active | < 0.0167 h | Non-toxic |  |
| COC(=O)c1ccc(C(N)=S)cc1 |  |  |  |  |  |  |  |  |  |  |  |  |  |  |  |  | Toxic |  |
| C=CCSSCCC(=O)OCC |  |  |  |  |  |  |  |  |  |  |  |  |  |  |  |  | Toxic |  |
| COc1cccc2c1C(=O)c1c(O)c3c(c(O)c1C2=O)C[C@@](O)(C(=O)COC(=O)c1ccc(-c2cssc2=S)cc1)C[C@@H]3O[C@H]1C[C@H](N)[C@H](O)[C@H](C)O1.Cl | 4.6 h | Active | inactive | inactive | Active | Stable | Non-toxic | Active | Non-toxic | Active | Active | Active | Active | Toxic | Active | 21.5 h | Non-toxic | Activity (U2OS [2]): Active; Activity (U2OS [4]): inactive; Activity (U2OS [6]): inactive; Activity (U2OS [7]): Active; Activity (U2OS [11]): Active; Activity (U2OS [14]): inactive; Activity (U2OS [15]): Active |
